The chains are these.
B1: tRNA (parent)
chain: GUUCCGUUGGCGUAAUGGUAACGCGUCUCCCUCCUAAGGAGAAGACUGCGGGUUCGAGUCCCGUACGGAACG

Fewer inactive variants are shown than the library holds.

The variants in this series derive from B1. Put plainly: yeast fitness relative to wild type (ratio to wild type); higher = fitter; tRNA-Arg(CCU), competitive growth, 37 C, YPD. The procedure, abridged: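 Genotype frequency changes were the basis for Darwinian fitness relative to wild type. The frequencies came from 100-nucleotide paired-end sequencing of gene amplicons from the start population and each end population of pooled yeast strains with tRNA-Arg(CCU) gene variants at the native locus. Competition ran in YPD at 37°C for 24 hours in six replicates, genotypes needed ≥ 100 starting reads, and estimates < 0.5 were set to 0.5.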
Consider GUUUCGUUGGCGUAAUGGUAACGCGUCUCCCUCCUAAGGAGGAGACUGCGGGUUCGAGUCCCGUUCGGAACG [C4U A42G A65U], for which the yeast fitness is 0.611. In the case of GUUCCGUUGGGGUAAUGGUAACGCGUCUCCCUCCUCAGGAGAAGACUGCGGGUUCAAGUCCCGUGCGGAACG [C11G A36C G56A A65G], the yeast fitness is no more than 0.5. On to GUUCCGUCGGCGUCAUGGUAACGCGUCUCCCUCCUAAGGAGAAGACUGCGGGUUCGAGUCCCGUACGGAACG [U8C A14C], for which the yeast fitness worked out at 0.66. To GUUGCGUUGGCGUAAUGCUAACGCGUCUCCCUCCUAAGGAGAAGACUGCGGGUUCGAGUCCCGUACGCAACG [C4G G18C G68C] belongs 0.636; to GUUCCGUUGGCGUAAUGGUAACGCGUCUCCCUCCUAAGGAGAAGACUGCGGGUUCGAGUCCCGUAUGAAACG [C66U G68A], 0.871. With GUUACGUUGGCGUAACAGUAACGCGUCUCCCUCCUAAGGCGAUGACAGCGGGUUCGAGUACCGUACGGAACG [C4A U16C G17A A40C A43U U47A C60A], the yeast fitness was no more than 0.5. For the variant GUUCCGUUGGCGUAAUGGUAACGCGUCUCCCUCCUAAGGAGAAGACCGCGGGUUCGAGUCCCGUACGGAUCG [U47C A70U], the yeast fitness was 0.955. In the case of GGUCCGUUGGCGUAAUGGUAACGCGUCACCCCCCUAAGGAGAAGACUGGGGAUUCGAGUCCCGUACGGAACG [U2G U28A U32C C49G G52A], the yeast fitness was no more than 0.5. As to GUUCCGUUGGCGUAAUGGUAAUGCGUCUCCCUCCUAAGGCGAAGACUGCGGGUUCGACUCCCGUACGGUACG [C22U A40C G58C A69U], the yeast fitness was no more than 0.5. For GUUCCGUUGGCGUAAUGGCAACGCGUCUCCCUCCUAAGGAGAAGACUCCGGGUUCGAGUCCCGUACGGCACG [U19C G48C A69C], the yeast fitness stood at 1.03. For the variant GUUCCGUUGGGGUAAUGGUAACGUGUCCCCCUCCUAAGGAGAAGACUGCGGGUUCGAGUCCAGUACGGAACG [C11G C24U U28C C62A], the yeast fitness is no more than 0.5. Turning to GUUCCGUUGGCGUAAUGGUUACGCGUCUAUCUCCUUAGGAGAAGACUGCGGGUUCGAGUCCCGUACGGACCG [A20U C29A C30U A36U A70C], the yeast fitness stood at 0.594. On to GAUCCGAUGGCGUAAUGGUAACGCGUUUCCCUCCUAAGGAGAAGAGUGCGGGUUCGAGUCCCGUACGGAACG [U2A U7A C27U C46G], for which the yeast fitness was no more than 0.5. With GUUCCGAUGGCGUAAUGGUAACGGGUCUGUCUCCUAAGGCGAAGACUGCGGGUUCGAGUCCCGUACGCAACG [U7A C24G C29G C30U A40C G68C] the figure was 0.663; with GUUCGGUUGGCGUAAUGGUAACGCGUUUCCCUCUUAAGGAGAAGACUGCGGGUUCCAGUCCCGUACGGAACG [C5G C27U C34U G56C], 0.646; with GUUCCGUUGGCGUAAUGGUAACGCCUCUUCCUCCUAAGGAGUAGACUGCGGGUUCGAGUCCCGUACGGAACG [G25C C29U A42U], 0.664. GUUCCGUUGGCGUAAUGGUAACGCCUCUCCCUCCUAAGGAGACGACUGCGGGUUCGAGUCCAGGAGGGAACG [G25C A43C C62A U64G C66G]: the yeast fitness is no more than 0.5. Take GUUCCGUCGGAGUAAUGGUAACGCCUCACCCUCCUAAGGUGAAGACUGCGGGUUCGAGUCCCGUACGGAACG [U8C C11A G25C U28A A40U]: the yeast fitness was no more than 0.5. For the variant GUUCCGUUGGCGUGAUGGUGACGCGUCUCCCUCCUAAGGAGAAGACAGCGGGUUCGACUCCCGUACGGAACG [A14G A20G U47A G58C], the yeast fitness is no more than 0.5.

Consider GUUCCGUUGGCGUAAUGGUAACGCGUCUCCGUUCUACGGAGAAGACUGCGGGUUCGAGUCCCGUUCGGAACG [C31G C33U A37C A65U], for which the yeast fitness was 0.538. With GUUCGGUUGGCGUAAUGGUAACGCGACUCCCUCCUAAGGAGAAGACUGCGGGUUCGAGUCCCGUACGGAACG [C5G U26A], the yeast fitness turned out to be 0.815. As to GUUCCGUUGGCGUAAUGCUAACGCGUCUCCCUCCUAAGGAGAAGACUACGGGUUCGAGUCCCGUACGGAACG [G18C G48A], the yeast fitness came to 0.571. For the variant GUUCCGUUGGCGUAUUGGUAAUGCGUCUCCCUCCUAAGGAGAACACUGCGGGUUCGAGUCCCGUGCGGAACG [A15U C22U G44C A65G], the yeast fitness was no more than 0.5. For the variant GUUCGGUUGGUGUAAUGGUAACGCGUCUCCCUCCUAUGGAGAAGACUGCGGGUUCGAGUCCCGUACGGAACG [C5G C11U A37U], the yeast fitness is no more than 0.5. In the case of GUUCCGUGGGCGUAAUGGUAACGCGUCUCCCUCCUAAGGAGAAGACUGCGGGUUCGAGUCACGUACGGAACG [U8G C61A], the yeast fitness was 0.562. Consider GUAACGUUGGCGUAAUGGCAACGCGUUUCCCUCCUAAGGAGAAGAAUGCGGGUUCGAGUCCGGUACGGUACG [U3A C4A U19C C27U C46A C62G A69U], for which the yeast fitness was no more than 0.5. For the variant GUUCCGUUGGCGUAAGGGUCACGCGUCUCCCUCCUAAGGAGAAGACUGCGGGUUCGAGUUCCGUACGGAACG [U16G A20C C60U], the yeast fitness was no more than 0.5.

GUUCCGUUGGUGUAAUGGUAACGCGUCUCCCUCCUAAGGAGAAGACGGCGGGUUCGAGUCCCGUACGGAACG [C11U U47G]: the yeast fitness came to 0.688.

Turning to GUUCCGUUGGCGUAAUGGUAACGCGUCUUCCUCCUAAGGAGAAGACUGCGGGCUCGAGUCCCGUACGGAACG [C29U U53C], the yeast fitness came out at 0.843. As to GUUCCGUUGGCGUAGUGGUAACGCGUCUCCCUCCAAAGGAGAAGACUGCGGAUUCGAGCCCCGUAAAGAACG [A15G U35A G52A U59C C66A G67A], the yeast fitness is no more than 0.5.

On to GUUCCGCUGGCGUAAUGGUAACGCGUCUCCCUCCUAAGGUGAAGACUGCGGGUUCGAGUCCCGUACGGAACG [U7C A40U], for which the yeast fitness is 0.793. Consider GUUCCGUCGGCGUAAUGAUAACGCGUUUCCCUCCUAAGGAGAAGACUGCGGGUUCGAGUCCCGUACGGAACG [U8C G18A C27U], for which the yeast fitness is 0.531.

As for GUUCCGUUGGCGUAAUGGUAACGGGUCUCCUUCCUAAGGAGAAGACUGCGGGUUCGAGUCUCGUACGGAACG [C24G C31U C61U], the yeast fitness is no more than 0.5. Take GUUCCAUUGGCGUAAUGGUAACGCGUCUCCCUCCUAAGGCGAAGACUGCGGGUUCGAGUCCCGUACGGAACG [G6A A40C]: the yeast fitness came to 0.967. GUUCCGUUGGCGUAAUGGUAACGCGUCAUCCUCCUAGGGAGAAGACUGCGGCUUCGAGUCCCGUACGGAACG [U28A C29U A37G G52C]: the yeast fitness was no more than 0.5. To GUUCCAUUGGCGUAAUGGUCACGCGUCUCCCUCCUAAGGAGAAGACUGCGGGUUCGAGUCCCGUUCGGAACG [G6A A20C A65U] belongs 0.699; to GUUCCGUUGGUGUUAUGGUAACGGGUCUCCCUCCUAAGGAGAAAACUGUGGGUUCGAGUCCCGUACGGAACG [C11U A14U C24G G44A C49U], no more than 0.5.

Values taken from the RNAGym collection of RNA variant scans (doi:10.1126/science.aae0568).
